This is an account of results in PubChem BioAssay AID588826 (Broad Institute, 2011).

Where “and” joins values, the source holds several entries; their conditions need not be identical. Equal entries are not always repeated. Calls of active or inactive are those of the source.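 Rule for the calls: active = compounds cutting cell viability whose fitted half-maximal concentration is at most twice the top tested dose; inconclusive = flat loss between 30% and 70%, or poor curve fit; inactive = opposite effect, flat within 30%, or weaker potency.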

Test system in the first assay: not listed separately
The experiment in a line: cell viability loss, SR-BI-overexpressing CHO line – CellTiter-Glo luminescence, 24 h, dry powder, set 3, cytotoxicity control for SR-BI HDL uptake inhibitor project, dose response (AID 588826). Particulars: ldlA[mSR-BI] CHO cells viability, CellTiter-Glo ATP, 24 h; at 11 µM (top of the series). Put shortly: (§1)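 Assay system: ldlA[mSR-BI] cells; Buffer or medium: Ham's F12 growth medium with 10% FCS; Signal: ATP luminescence, CellTiter-Glo; Times: 24 h compound exposure at 37 °C, read 10 min after reagent; Read-out basis: cell viability IC50.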
On the technique in general: Cellular ATP, detected with luciferase, serves as a proxy for viable cell number.
On to `CC(C)NC(=O)Nc1cccc2c1O[C@H](CN(C)Cc1ccc(Cl)c(Cl)c1)[C@@H](C)CN([C@@H](C)CO)C2=O`, for which the activity change, negative = cytotoxicity was 6.58% (inactive).

Staying with this assay, now noted: ldlA[mSR-BI] CHO cells viability, CellTiter-Glo ATP, 24 h; at 30 µM (top of the series).
As for `C[C@@H]1CN([C@@H](C)CO)C(=O)Cc2cc(NC(=O)Nc3ccc(C(F)(F)F)cc3)ccc2O[C@@H]1CN(C)S(=O)(=O)c1ccc(Cl)cc1`, the activity change, negative = cytotoxicity was -40.4% (inactive).

The assay is the same for the next values; noted with them: ldlA[mSR-BI] CHO cells viability, CellTiter-Glo ATP, 24 h; at 35 µM (top of the series).
In the case of `CC(C(=O)NC1CCCC1)N(C(=O)Cn1nnc(-c2ccccc2)n1)C1CCCCC1` (stereo not given), the activity change, negative = cytotoxicity was 4.27% (inactive).

`COc1ccc(-c2nnn(CC(=O)N(CC3CCCCC3)C(C)C(=O)NC3CCCC3)n2)cc1OC` (stereo not given): the activity change, negative = cytotoxicity is 3.32% (inactive).

`CCOC(=O)N1CCC(NC(=O)c2ccc3c(c2)N(Cc2ccc(F)cc2)CCS3)CC1`: the activity change, negative = cytotoxicity was -13.6% (inactive).

For `CCC(=O)N1CCc2cc(-c3csc(NC(=O)c4cccc(C#N)c4)n3)ccc21`, the activity change, negative = cytotoxicity is -0.356% (inactive).

As to `CCC(=O)N1CCc2cc(-c3csc(NC(=O)c4ccc5c(c4)OCO5)n3)ccc21`, the activity change, negative = cytotoxicity is 1.94% (inactive).

With `CCC(=O)N1CCc2cc(-c3csc(NC(=O)c4ccc(Cl)s4)n3)ccc21`, the activity change, negative = cytotoxicity is -1.8% (inactive).

Take `COc1ccc(-c2nnn(CC(=O)N(C3CCCC3)C(C)C(=O)NC3CCCC3)n2)cc1OC` (stereo not given): the activity change, negative = cytotoxicity is -0.791% (inactive).

Take `CCNC(=O)N1CCc2cc(-c3csc(NC(=O)c4cc(OC)cc(OC)c4)n3)ccc21`: the activity change, negative = cytotoxicity was -8.64% (inactive).

As to `CCC(=O)N1CCc2cc(-c3csc(NC(=O)c4ccco4)n3)ccc21`, the activity change, negative = cytotoxicity was -2.4% (inactive).

Regarding `C[C@@H]1CN([C@H](C)CO)C(=O)c2cc(NC(=O)Cc3cn(C)c4ccccc34)ccc2O[C@H]1CN(C)S(=O)(=O)c1ccc(F)cc1`, the activity change, negative = cytotoxicity was -4.67% (inactive).

In the case of `CC(=O)N1CCc2cc(-c3nc(NC(=O)c4cccc(OC(F)(F)F)c4)sc3C)ccc21`, the activity change, negative = cytotoxicity is 1.36% (inactive).

Regarding `CCC(=O)N1CCc2cc(-c3csc(NC(=O)c4cccc(OC)c4)n3)ccc21`, the activity change, negative = cytotoxicity is 3.32% (inactive).

In the case of `CCC(=O)N1CC(C)(C)c2cc(-c3csc(NC(=O)c4cc(OC)cc(OC)c4)n3)ccc21`, the activity change, negative = cytotoxicity was -3.5% (inactive).

With `COc1cc(OC)cc(C(=O)Nc2nc(-c3ccc4c(c3)CCN4C(=O)CN(C)C)cs2)c1`, the activity change, negative = cytotoxicity was -10.2% (inactive).

As to `COc1ccc(-c2nnn(CC(=O)N(C3CCCCC3)C(C)C(=O)NC3CCCC3)n2)cc1OC` (stereo not given), the activity change, negative = cytotoxicity is 37.1% (inactive).

Consider `COc1cc(OC)cc(C(=O)Nc2nc(-c3ccc4c(c3)CCN4C(=O)OC(C)(C)C)cs2)c1`, for which the activity change, negative = cytotoxicity is 5.45% (inactive).

For `CC(C)(Sc1cc(C(C)(C)C)c(O)c(C(C)(C)C)c1)Sc1cc(C(C)(C)C)c(O)c(C(C)(C)C)c1`, the activity change, negative = cytotoxicity is -1.63% (inactive).

For the compound `COc1ccc(-c2cc(CC(=O)N(C3CCCCC3)C(C)C(=O)NC3CCCC3)no2)cc1OC` (stereo not given), the activity change, negative = cytotoxicity is 3.77% (inactive).

Regarding `CCC(=O)N1CCc2cc(-c3csc(NC(=O)c4ccc(F)c(OC)c4)n3)ccc21`, the activity change, negative = cytotoxicity is -12.3% (inactive).

For the compound `COCC(=O)N1CCc2cc(-c3csc(NC(=O)c4cc(OC)cc(OC)c4)n3)ccc21`, the activity change, negative = cytotoxicity was 4.05% (inactive).

Turning to `C[C@@H]1CN([C@H](C)CO)C(=O)c2cc(NC(=O)Cc3cn(C)c4ccccc34)ccc2O[C@H]1CN(C)S(=O)(=O)c1ccc(Cl)cc1`, the activity change, negative = cytotoxicity is 4.93% (inactive) and -3.5% (inactive) and 6.65% (inactive).

`COc1ccc(-c2nnn(CC(=O)N(C3CCN(C)CC3)C(C)C(=O)NC3CCCC3)n2)cc1OC` (stereo not given): the activity change, negative = cytotoxicity was 9.25% (inactive).

Consider `COc1ccc(-c2nnn(CC(=O)N(C3CCCCC3)C(C(=O)NC3CCCC3)C(C)C)n2)cc1OC` (stereo not given), for which the activity change, negative = cytotoxicity is -15.8% (inactive).

As to `O=C(CN(C(=O)Cn1nnc(-c2ccc3c(c2)OCO3)n1)C1CCCCC1)NC1CCCC1`, the activity change, negative = cytotoxicity was -3.34% (inactive).

As for `CC1CCC/C=C/C2CC(O)CC2C(O)/C=C\C(=O)O1` (stereo not given), the activity change, negative = cytotoxicity is -9.81% (inactive).

For the compound `C[C@H](C(=O)NC1CCCC1)N(C(=O)Cn1nnc(-c2ccc3c(c2)OCO3)n1)C1CCCCC1`, the activity change, negative = cytotoxicity is -10.6% (inactive).

Staying with this assay, now noted: ldlA[mSR-BI] CHO cells viability, CellTiter-Glo ATP, 24 h; at 68 µM (top of the series).
Turning to `CCOc1ccc(NC(=O)CN2CCN(CC(=O)Nc3cc(OC)cc(OC)c3)CC2)cc1`, the activity change, negative = cytotoxicity was -0.275% (inactive).

A further assay has as its system ldlA[mSR-BI] CHO cells viability, CellTiter-Glo ATP, 24 h. The assay is described as above.
Conditions: not given
In a few lines:
as §1
What is called IC50 is the concentration needed to halve the response being measured. For the compound `Cc1ccc2oc(-c3cccc(NC(=O)c4cc(-n5cnnc5)ccc4Cl)c3)nc2c1`, the IC50 was 39.9 µM.

In the case of `COc1c(NC(=O)C(=O)c2ccc(OCCN3CCOCC3)c3ccccc23)cc(C(C)(C)C)cc1NS(C)(=O)=O`, the IC50 was 17.8 µM.

Take `CCOc1ccccc1/C=C/c1onc(C)c1S(=O)(=O)N1CCC(C(=O)NC(C)(C)C)CC1`: the IC50 was 33.8 µM.

With `CC(C(=O)NC1CCCC1)N(C(=O)Cn1nnc(-c2ccc(Cl)cc2)n1)C1CCCCC1` (stereo not given), the IC50 is 53 µM.

Turning to `CCCCCCC1CCC/C1=N\NC(N)=S` (stereo not given), the IC50 is 4.46 µM.

For `C[C@H]1CN([C@@H](C)CO)C(=O)c2cccc(NC(=O)Nc3ccccc3)c2O[C@@H]1CN(C)Cc1ccc(Cl)c(Cl)c1`, the IC50 is 16.1 µM.
